# In ChEMBL document CHEMBL3351273, “NRPS substrate promiscuity leads to more potent antitubercular sansanmycin analogues” (2014):
# Tests used:
# Assay type in all cases: functional
# [1] = tested on: Mycobacterium tuberculosis; experiment: Antibacterial activity against Mycobacterium tuberculosis H37Rv after 5 days by microplate Alamar Blue assay; details: 120 h
# Method in brief: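 M. tuberculosis H37Rv grown in 7H9; final inoculum 2 × 10^6 cfu/mL. Samples from 20 mg/mL DMSO stocks, 2-fold diluted in 7H9 without Tween 80, tested in triplicate at 37 °C. From day 5, Alamar Blue plus 5% Tween 80 went to a control well; whole plate dosed once bacteria-only well turned pink. Read visually 24 h later; MIC = lowest concentration preventing colour change.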
# Pseudomonas aeruginosa = experiment: Antibacterial activity against Pseudomonas aeruginosa 11 after 24 hrs by microdilution test; details: Pseudomonas aeruginosa, 11, 24 h
# Method in brief: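 CLSI broth microdilution; P. aeruginosa 11 grown in Mueller-Hinton broth, final inoculum 10^6 cells/mL. Samples from 20 mg/mL DMSO stocks, serially diluted, run in triplicate; sansanmycin A as positive control. Incubated 37 °C for 24 h, growth read by eye; MIC = lowest concentration completely inhibiting growth.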
# [2] = tested on: Mycobacterium tuberculosis; experiment: Ratio of sansanmycin A MIC to compound MIC for Mycobacterium tuberculosis H37Rv after 5 days by microplate Alamar Blue assay
SMILES,MIC [1] [µg/mL],MIC (Pseudomonas aeruginosa) [µg/mL],Ratio [2]
CSCCC(NC(=O)NC(Cc1c[nH]c2ccccc12)C(=O)O)C(=O)NC(C(=O)N/C=C1\C[C@@H](O)[C@H](n2ccc(=O)[nH]c2=O)O1)C(C)N(C)C(=O)C(N)Cc1cccc(O)c1 (stereo partly drawn) [SANSANMYCIN A],16,4,
CSCC[C@H](NC(=O)N[C@@H](Cc1ccc(O)cc1)C(=O)O)C(=O)N[C@H](C(=O)N/C=C1/C[C@@H](O)[C@H](n2ccc(=O)[nH]c2=O)O1)[C@H](C)N(C)C(=O)C1Cc2cc(O)ccc2CN1 (stereo partly drawn),16,> 64,
CSCC[C@H](NC(=O)N[C@@H](Cc1c[nH]c2ccccc12)C(=O)O)C(=O)N[C@H](C(=O)N/C=C1/C[C@@H](O)[C@H](n2ccc(=O)[nH]c2=O)O1)[C@H](C)N(C)C(=O)C1Cc2cccc(O)c2CN1 (stereo partly drawn),> 32,> 64,
CSCC[C@H](NC(=O)N[C@@H](Cc1ccc(O)cc1)C(=O)O)C(=O)N[C@H](C(=O)N/C=C1/C[C@@H](O)[C@H](n2ccc(=O)[nH]c2=O)O1)[C@H](C)N(C)C(=O)[C@@H](N)Cc1cccc(O)c1,8,8,
C[C@@H]([C@H](NC(=O)[C@H](Cc1ccccc1)NC(=O)N[C@@H](Cc1c[nH]c2ccccc12)C(=O)O)C(=O)N/C=C1/C[C@@H](O)[C@H](n2ccc(=O)[nH]c2=O)O1)N(C)C(=O)C1Cc2cccc(O)c2CN1 (stereo partly drawn),16,32,
CO[C@H]1/C=C/O[C@@]2(C)Oc3c(C)c(O)c4c(O)c(c(/C=N/N5CCN(C)CC5)c(O)c4c3C2=O)NC(=O)/C(C)=C\C=C\[C@H](C)[C@H](O)[C@@H](C)[C@@H](O)[C@@H](C)[C@H](OC(C)=O)[C@@H]1C [RIFAMPIN],0.12,,
CSCC[C@H](NC(=O)N[C@@H](Cc1ccc(O)cc1)C(=O)O)C(=O)N[C@H](C(=O)N/C=C1/C[C@@H](O)[C@H](n2ccc(=O)[nH]c2=O)O1)[C@H](C)N(C)C(=O)C1Cc2cccc(O)c2CN1 (stereo partly drawn),> 32,> 64,
C[C@@H]([C@H](NC(=O)[C@H](Cc1ccccc1)NC(=O)N[C@@H](Cc1c[nH]c2ccccc12)C(=O)O)C(=O)N/C=C1/C[C@@H](O)[C@H](n2ccc(=O)[nH]c2=O)O1)N(C)C(=O)C1Cc2cc(O)ccc2CN1 (stereo partly drawn),2,8,8
C[C@@H]([C@H](NC(=O)[C@H](Cc1ccccc1)NC(=O)N[C@@H](Cc1c[nH]c2ccccc12)C(=O)O)C(=O)N/C=C1/C[C@@H](O)[C@H](n2ccc(=O)[nH]c2=O)O1)N(C)C(=O)[C@@H](N)Cc1cccc(O)c1,8,32,
CSCC[C@H](NC(=O)N[C@@H](Cc1c[nH]c2ccccc12)C(=O)O)C(=O)N[C@H](C(=O)N/C=C1/C[C@@H](O)[C@H](n2ccc(=O)[nH]c2=O)O1)[C@H](C)N(C)C(=O)C1Cc2cc(O)ccc2CN1 (stereo partly drawn),8,> 64,
NNC(=O)c1ccncc1 [ISONIAZID],0.05,,
C[C@@H]([C@H](NC(=O)[C@H](CC[S+](C)[O-])NC(=O)N[C@@H](Cc1c[nH]c2ccccc12)C(=O)O)C(=O)N/C=C1/C[C@@H](O)[C@H](n2ccc(=O)[nH]c2=O)O1)N(C)C(=O)[C@@H](N)Cc1cccc(O)c1 (stereo partly drawn),> 32,16,
